Screening data as filed in PubChem BioAssay.
The list is not random: actives were taken first. Their share in the collection is about 6.3%.
Ecoli tolC – E. coli tolC mutant growth inhibition; E. coli BW25113 tolC mutant growth, OD615; growth inhibition, % at 10 µM (by protocol); 65,000 compounds, 2.2% hits; AID 573;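 active means growth inhibition at or above a cutoff equal to the mean over every tested compound plus 3 SD, cut at about 60% in these data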;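 further: growth measured after 20 h incubation at 37 °C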
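Test system: tolC-deleted E. coli BW25113; medium: LB with kanamycin 50 µg/mL; compound: single-point testing at 10 µM; incubation: 20 h compound exposure of bacteria at 37 °C; signal: OD at 615 nm; evaluation: growth inhibition in percent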
PostGolgi yeast – growth inhibition of a yeast mutant, post-Golgi transport screen; post-Golgi transport phenotypic cell assay; inhibition, % at 10 µM; 98,000 compounds, 0.9% hits; AID 739;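 further: yeast cells grown in 1536-well plates; yeast grown about 18 h at 30C before absorbance read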
E coli WT exp – growth inhibitors of E. coli BW25113 wild type | OD600 absorbance | growth inhibition, % at 100 µM | 98,000 compounds, 0.15% hits | AID 710;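 active means growth inhibition above about 50% at one test dose, limit read from the data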;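 further: growth measured after 20 h incubation at 37 °C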
PostGolgi ctrl – inhibits growth of the yeast control strain; inhibition, % at 10 µM; efflux-deficient yeast background strain, growth absorbance A615, 16 h; 98,000 compounds, 5% hits; AID 738
Starred values were filed as active, the others as inactive; nt = not tested or not shown. Unless noted, no stated cut-off is given here; in the data, active means inhibition above about 30%; inactive means the rest.

SMILES	Ecoli tolC	PostGolgi yeast	E coli WT exp	PostGolgi ctrl
Oc1ccc(Nc2nc(N3CCCC3)c3ccccc3n2)cc1	32.8	14.8	-1.0	-2.2
Cc1noc(C)c1COc1cccc(C(=O)NCc2ccccc2Cl)c1	nt	1.4	3.0	29.5
CCCCc1c(C)nn(-c2nnc3c4ccccc4n(CC)c3n2)c1C	75.3*	3.6	0.0	57.8*
Fc1ccc(N2CCN(c3ccc4c(C(F)(F)F)cc(C(F)(F)F)nc4n3)CC2)cc1	nt	14.5	-12.0	75.1*
O=C(Cc1ccccc1)Nc1ccccc1C(=O)O	nt	-4.0	-8.0	-5.3
Cc1nc2c(-c3ccc(F)cc3)c(C)nn2c(C)c1CCC(=O)N1CCN(c2ccccc2)CC1	nt	-3.0	4.0	18.0
COc1ccc(S(=O)(=O)Nc2ccc(S(=O)(=O)Nc3nc(C)cc(C)n3)cc2)cc1OC	-6.1	4.9	-13.0	31.5*
COc1ccccc1N1CCN(C(c2ccccc2Cl)c2nnnn2C(C)(C)C)CC1 (stereo unspecified)	63.5*	16.2	-11.0	37.6*
Cc1cc(C)nc(-n2nc(C)cc2Nc2ccccc2)n1	76.3*	5.2	2.0	13.8
COc1ccc(C(=O)n2c(-c3ccco3)nc3ccccc32)cc1	63.7*	5.8	-6.0	32.7*
COc1ccccc1C(c1nnnn1C(C)(C)C)N1CCN(Cc2ccncc2)CC1 (stereo unspecified)	-7.6	5.7	-5.0	7.3
N#Cc1c(N)nc(SCc2ccccn2)c(C#N)c1-c1cccs1	8.1	10.2	-5.0	54.1*
Cc1noc(NS(=O)(=O)c2ccc(NC(=O)Nc3ccc(Cl)c(Cl)c3)cc2)c1C	100.0*	0.3	13.0	3.6
Nc1ccc(Sc2ccccc2CC(=O)O)cc1	nt	-5.0	-4.0	2.7
COc1ccc(CCN2C(=O)c3[nH]nc(-c4ccccc4O)c3C2c2cccc(O)c2)cc1OC (stereo unspecified)	50.0	6.8	11.0	5.9
Clc1ccc(Sc2oc(/C=N/n3cnnc3)cc2Br)cc1	3.9	4.1	3.0	47.1*
COc1cccc(Oc2nnnn2-c2ccccc2)c1	5.8	4.4	3.0	10.6
O=C(NCCSc1c[nH]c2ccccc12)C1CC1	nt	-3.5	5.0	1.3
COC(=O)c1ccc(Cn2c(O)c(N=O)c3ccccc32)o1	14.2	-3.9	-3.0	12.5
Cc1ccc(CNC(=O)CSc2nc(N3CCCCC3)nc(N3CCCCC3)n2)cc1	31.5	-6.4	-15.0	45.6*
Cc1ccc2oc(=O)c3cc(C(=O)N4CCN(C(=O)c5ccco5)CC4)sc3c2c1	7.0	nt	nt	nt
COc1cccc(N2CCN(CC(=O)Nc3nc4c(s3)CC(C)CC4)CC2)c1 (stereo unspecified)	95.3*	1.7	-9.0	22.2
O=C(COc1ccccc1)Nc1ccccc1N1CCCCC1	91.8*	13.7	6.0	11.2
CN(C(=O)CSc1nc(-c2ccccc2)cn1N)C(c1ccccc1)c1ccccc1	nt	-12.0	-9.0	47.5*
O/N=C(\c1ccc(Cl)cc1)c1cc2ccccc2o1	97.5*	14.7	-3.0	34.5*
SMILES	Ecoli tolC	PostGolgi yeast	E coli WT exp	PostGolgi ctrl
Cc1cc(N2CCCCC2)n2ncc(-c3ccccc3)c2n1	74.8*	17.7	-5.0	3.8
Cc1ccc(-c2cc(-c3ccccc3)c3c(N)c(S(C)(=O)=O)sc3n2)cc1	nt	6.1	-7.0	31.1*
O=C(Nc1ccc2c(c1)OCCO2)c1cc2sccc2n1Cc1ccccc1	nt	-1.7	-23.0	-0.4
Cc1csc(Sc2nc3c(c(=O)[nH]c(=O)n3C)n2CCCc2ccccc2)n1	0.3	-1.1	-14.0	45.5*
O=C(O)CSc1nnc(-c2ccccc2)o1	-19.6	2.8	-10.0	2.8
c1ccc(-c2ccc3c(c2)c2c4n3CCN=C4CCC2)cc1	nt	0.7	36.0	13.9
Cc1noc(C)c1CSc1nc2sc(C)c(C)c2c(=O)n1-c1ccccc1	15.8	-9.9	-14.0	3.7
Cc1ccc(C(=O)NC2(C(F)(F)F)N=C3SCCN3C2=O)cc1 (stereo unspecified)	nt	-2.0	7.0	6.8
CSC1=C(C#N)C(c2ccccc2C)C(C#N)=C(N)N1 (stereo unspecified)	-16.7	1.6	4.0	49.9*
S=c1[nH]nc(-c2ccncc2)n1Cc1ccco1	5.4	16.4	7.0	8.7
CC(C)(C)C(=O)C(Cc1ccccc1Cl)n1cncn1 (stereo unspecified)	nt	99.4*	4.0	93.6*
Cc1ccc(C(=O)CC2(O)C(=O)N(CCc3ccccc3)c3ccc(Br)cc32)o1 (stereo unspecified)	33.3	31.2*	-6.0	19.1
CCOC(=O)N1CCN(S(=O)(=O)c2cccc3ccc(C)nc23)CC1	-0.7	-0.9	-1.0	3.8
COCCN(Cc1cc2cccc(C)c2[nH]c1=O)C(=O)c1ccccc1	-11.6	6.1	-5.0	34.5*
COc1ccc2nc(NC(=O)c3cccc(OCc4c(C)noc4C)c3)sc2c1	45.2	17.7	-7.0	33.3*
Cc1ccccc1OCCCCCn1ccnc1	19.3	9.3	26.0	5.4
O=C(COc1ccc(Cl)cc1Cl)N1CCCN(C(=O)COc2ccc(Cl)cc2Cl)CC1	nt	-4.7	-10.0	74.9*
Cc1ccc(CSc2nc3c(c(=O)[nH]c(=O)n3C)n2CCC(C)C)cc1	23.3	1.8	-6.0	40.7*
COC(=O)C1=C(C)N(C)C(C)=C(C(=O)OC)C1c1ccccn1	-4.2	-7.2	2.0	14.0
COC(=O)c1sccc1NC(=S)N1CC(C)CC(C)C1 (stereo unspecified)	nt	-2.1	2.0	3.2
O=C(Nc1cccnc1)Nc1ccc(F)c(Cl)c1	48.8	1.6	61.0*	12.7
O=C(Nc1nc(-c2ccccc2)cs1)NC1CCCCC1	nt	-2.2	-1.0	49.9*
Cc1cccc(N=Nc2c(N)n[nH]c2-c2ccc(Cl)cc2)c1	nt	4.7	-12.0	33.6*
COCCn1c(C2CCCCC2)nc2sc3ccccc3c(=O)c2c1=O	19.4	38.8*	-7.0	84.8*
CC1CCN(C(=O)Cn2c(=O)n(Cc3ccc4c(c3)OCO4)c(=O)c3ccccc32)CC1	13.6	12.3	-9.0	8.6
SMILES	Ecoli tolC	PostGolgi yeast	E coli WT exp	PostGolgi ctrl
CC(C)(C)n1nnnc1C(c1cccnc1)N(Cc1ccccc1)Cc1cccs1 (stereo unspecified)	nt	-2.7	-23.0	21.5
COc1ccccc1-c1nnc(NC(=O)c2ccccc2F)o1	0.9	-7.6	7.0	7.3
CCc1[nH]c(=O)c(C#N)c2c1CCCC2	5.3	8.1	-4.0	31.6*
Cc1ccc(Cl)cc1NC(=O)CSC(N)=O	nt	-3.6	-6.0	9.5
COc1ccc(OC)c(NC(=O)CC(NCCC2=CCCCC2)C(=O)O)c1 (stereo unspecified)	-10.9	-2.6	5.0	8.9
COc1ccc(-c2noc(CN3CCC(Cc4ccccc4)CC3)n2)cc1	67.4*	nt	nt	nt
O=C(OCC(=O)N1CCN(C(=O)c2ccco2)CC1)c1cc(-c2cccc(Br)c2)nc2ccccc12	nt	79.6*	-8.0	72.5*
COc1ccccc1-n1c(SC)nc(O)cc1=O	-4.1	-9.1	0.0	6.5
O=C(NN1C(=O)c2ccccc2C1=O)C1CCCCC1	nt	6.5	3.0	-12.6
